Assay results published in ChEMBL document CHEMBL1139996, “Synthesis, bioactivity, theoretical and molecular docking study of 1-cyano-N-substituted-cyclopropanecarboxamide as ketol-acid reductoisomerase inhibitor” (Bioorg Med Chem Lett, 2007).

System: Oryza sativa
Experiment: Inhibition of rice KARI at 200 ppm
Outline: (§1)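 Activity followed as the decrease in A340 at 30 °C. Reaction mix: 0.2 mM NADPH, 1 mM MgCl2, substrate (2-acetolactate or hydroxypyruvate) and inhibitor as required, in 0.1 M Tris–HCl, pH 8.0. Reaction started by adding enzyme. In inhibitor preincubation runs, substrate was added last instead.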

| SMILES | inhibition [%] |
| --- | --- |
| CCOC(=O)C1(C#N)CC1 | 0 |
| N#CC1(C(=O)Nc2cccc(Cl)c2)CC1 | 0 |
| N#CC1(C(=O)Nc2ccc(Cl)cc2Cl)CC1 | 97 |
| N#CC1(C(=O)Nc2cccc(Br)c2)CC1 | 17.2 |
| N#CC1(C(=O)Nc2cc(Cl)c(Cl)cc2Cl)CC1 | 0 |
| Cc1ccccc1NC(=O)C1(C#N)CC1 | 100 |
| N#CC1(C(=O)O)CC1 | 100 |
| N#CC1(C(=O)NCCO)CC1 | 98.9 |

More lines, now with the values ahead:

| inhibition [%] | SMILES |
| --- | --- |
| 93.9 | N#CC1(C(=O)Nc2ccc(Cl)cc2)CC1 |
| 32.2 | N#CC1(C(=O)Nc2ccc(Br)cc2)CC1 |
| 0 | N#CC1(C(=O)Nc2cccc(C(F)(F)F)c2)CC1 |
| 3.95 | COc1ccc(NC(=O)C2(C#N)CC2)cc1 |
| 61.2 | Cc1ccc(NC(=O)C2(C#N)CC2)cc1 |
| 77.2 | N#CC1(C(=O)Nc2ccccc2)CC1 |
| 0 | N#CC1(C(=O)Nc2ccc(C(F)(F)F)cc2)CC1 |
| 0 | N#CC1(C(=O)Nc2ccccc2C(F)(F)F)CC1 |

Target: not listed separately
Experiment: Inhibition of rice KARI
Design: species or system Oryza sativa
Outline: as §1

| Ki [µM] | SMILES |
| --- | --- |
| > 300 | Cc1ccc(NC(=O)C2(C#N)CC2)cc1 |
| 95.3 | N#CC1(C(=O)O)CC1 |
